Activity calls are given as the source filed them. The calls are words filed in the database; no cut-off is given here. Residues, ends and D or L forms follow the SMILES beside them. *: point of attachment. Boc = CC(C)(C)OC(=O)*; NHBn = c1ccc(CN*)cc1; NHPh = c1ccc(N*)cc1; Bn = c1ccc(C*)cc1
Tests used:
[1] = Inhibition of post acid activity of rabbit reticulocyte 20S proteasome; parameters: species or system Oryctolagus cuniculus
Oryctolagus cuniculus [2] = species: Oryctolagus cuniculus; assay: Inhibition of trypsin-like activity of rabbit reticulocyte 20S proteasome at 100 uM
How it was run: (§1)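 Trypsin-like site: proteasome exposed to 0.1-100 µM compound, fluorogenic substrate hydrolysis read 1 h at 37 °C in pH 7.5 20 mM Tris, 1 mM DTT, 10% glycerol without SDS; 3% DMSO final. Initial rates relative to untreated control: >100% expressed as activation factor, <100% as inhibition; Ki via Vi/V0 = 1/(1+[I]/Ki(app)) or IC50 = Ki(1+[S]/Km).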

[3] = Inhibition of chymotrypsin-like activity of rabbit reticulocyte 20S proteasome; parameters: species or system Oryctolagus cuniculus
[4] = Inhibition of trypsin-like activity of rabbit reticulocyte 20S proteasome; parameters: species or system Oryctolagus cuniculus; how it was run: as §1
Oryctolagus cuniculus [5] = species: Oryctolagus cuniculus; assay: Activation of chymotrypsin-like activity of rabbit reticulocyte 20S proteasome relative to control
Oryctolagus cuniculus [6] = species: Oryctolagus cuniculus; assay: Inhibition of post acid activity of rabbit reticulocyte 20S proteasome at 100 uM
Oryctolagus cuniculus [7] = species: Oryctolagus cuniculus; assay: Activation of trypsin-like activity of rabbit reticulocyte 20S proteasome relative to control; how it was run: as §1
[8] = Stability in RPMI medium in presence of 20% fetal calf serum; assay type: ADME; conditions: cattle, RPMI medium with 20% fetal calf serum
How it was run: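 Compound incubated up to 2 days at 37 °C in RPMI with 20% fetal calf serum. Stopped with ethanol, centrifuged at 4 °C, supernatant analysed by RP-HPLC. Half-life from linear least-squares fit of log[I] versus time, at least five points.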

HCT-116 = assay: Growth inhibition of human HCT116 cells at 50 uM after 48 hrs by MTT assay; assay type: functional, cell-based
How it was run: (§2)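 5 × 10^3 cells grown in triplicate 48 h with or without 50 µM inhibitor. Media: DMEM for HeLa and T-47D; MEM for HEK-293, HuH7 and Hep G2; McCoy for HCT-116; each with 10% FBS, 5% CO2. Survival read by MTT metabolism at 37 °C, relative to DMSO-only control.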

HepG2 = assay: Growth inhibition of human HepG2 cells at 50 uM after 48 hrs by MTT assay; assay type: functional, cell-based; how it was run: as §2
T47D = assay: Growth inhibition of human T47D cells at 50 uM after 48 hrs by MTT assay; assay type: functional, cell-based; how it was run: as §2
HeLa [9] = assay: Cytotoxicity against human HeLa cells at 50 uM after 48 hrs by MTT assay; assay type: functional, cell-based; how it was run: as §2
HeLa [10] = assay: Cytotoxicity against human HeLa cells by MTT assay; assay type: functional, cell-based
HEK293 = assay: Cytotoxicity against human HEK293 cells at 50 uM after 48 hrs by MTT assay; assay type: functional, cell-based; how it was run: as §2
Huh-7 = assay: Growth inhibition of human HuH7 cells at 50 uM after 48 hrs by MTT assay; assay type: functional, cell-based; how it was run: as §2
Oryctolagus cuniculus [11] = species: Oryctolagus cuniculus; assay: Inhibition of chymotrypsin-like activity of rabbit reticulocyte 20S proteasome at 100 uM

Compound	Ki [1]	inhibition (Oryctolagus cuniculus [2])	Ki [3]	Ki [4]	Fold change (Oryctolagus cuniculus [5])	inhibition (Oryctolagus cuniculus [6])	Fold change (Oryctolagus cuniculus [7])	also measured
CC(C)(C)OC(=O)NCCCCNC(=O)[C@H](Cc1c[nH]c2ccccc12)NC(=O)[C@H](CCCCNC(=O)OC(C)(C)C)NC(=O)[C@H](Cc1ccc(OCc2ccccc2)cc1)NC(=O)OC(C)(C)C	> 100 µM				1.6	< 20%	1.9	
CC(C)(C)OC(=O)NCCCCNC(=O)[C@H](Cc1c[nH]c2ccccc12)NC(=O)[C@H](CC(N)=O)NC(=O)[C@H](Cc1ccc(OCc2ccccc2)cc1)NC(=O)OC(C)(C)C	> 100 µM				1.6	< 20%	2.2	
C[C@H](NC(=O)[C@H](Cc1ccc(OCc2ccccc2)cc1)NC(=O)OC(C)(C)C)C(=O)N[C@@H](Cc1c[nH]c2ccccc12)C(=O)Nc1ccccc1 (Boc-Tyr(Bn)-Ala-Trp-NHPh)	> 100 µM				1.4	< 20%	1.6	
CCOC(=O)[C@H](Cc1c[nH]c2c(Br)cccc12)NC(=O)[C@H](CC(C)C)NC(=O)[C@H](Cc1ccc(OCc2ccccc2)c(I)c1)NC(=O)OC(C)(C)C	> 100 µM	< 20%	> 100 µM	> 100 µM		< 20%		inhibition (Oryctolagus cuniculus [11]): < 20%
COC(=O)[C@H](Cc1c[nH]c2c(Br)cccc12)NC(=O)[C@H](C)NC(=O)[C@H](Cc1ccc(OCc2ccccc2)c(I)c1)NC(=O)OC(C)(C)C	96.4 µM	< 20%	> 100 µM	> 100 µM				inhibition (Oryctolagus cuniculus [11]): < 20%
CC(C)C[C@H](NC(=O)[C@H](Cc1ccc(OCc2ccccc2)cc1)NC(=O)OC(C)(C)C)C(=O)N[C@@H](Cc1c[nH]c2ccccc12)C(=O)NCc1ccccc1 (Boc-Tyr(Bn)-Leu-Trp-NHBn)	> 100 µM				1.3	< 20%	1.9	
CC(C)(C)OC(=O)N[C@@H](Cc1ccc(OCc2ccccc2)cc1)C(=O)N[C@@H](CC(N)=O)C(=O)N[C@@H](Cc1c[nH]c2ccccc12)C(=O)NCc1ccccc1 (Boc-Tyr(Bn)-Asn-Trp-NHBn)	84.2 µM		59.3 µM				2.2	half-life [8]: 6.5 h
CCOC(=O)[C@H](Cc1c[nH]c2c(Br)cccc12)NC(=O)[C@H](CC(C)C)NC(=O)[C@H](Cc1ccc(OC)c(I)c1)NC(=O)OC(C)(C)C	> 100 µM	< 20%	> 100 µM	> 100 µM				inhibition (Oryctolagus cuniculus [11]): < 20%
CC(C)(C)OC(=O)N[C@@H](Cc1ccc(OCc2ccccc2)cc1)C(=O)N[C@@H](CC(N)=O)C(=O)N[C@@H](Cc1c[nH]c2ccccc12)C(=O)Nc1ccccc1 (Boc-Tyr(Bn)-Asn-Trp-NHPh)	> 100 µM				1.5	< 20%	1.6	
CC(C)(C)OC(=O)NCCCC[C@H](NC(=O)[C@H](Cc1ccc(OCc2ccccc2)cc1)NC(=O)OC(C)(C)C)C(=O)N[C@@H](Cc1c[nH]c2ccccc12)C(=O)NCc1ccccc1 (Boc-Tyr(Bn)-Lys(Boc)-Trp-NHBn)	> 100 µM				1.3	< 20%	1.8	
CC(C)(C)OC(=O)N[C@@H](Cc1ccc(OCc2ccccc2)cc1)C(=O)N[C@@H](CCCN(C(=N)NC(=O)OCc1ccccc1)C(=O)OCc1ccccc1)C(=O)N[C@@H](Cc1c[nH]c2ccccc12)C(=O)Nc1ccc(O)cc1	> 100 µM	< 20%	> 100 µM	> 100 µM		< 20%		inhibition (Oryctolagus cuniculus [11]): < 20%
C[C@H](NC(=O)[C@H](Cc1ccc(OCc2ccccc2)cc1)NC(=O)OC(C)(C)C)C(=O)N[C@@H](Cc1c[nH]c2ccccc12)C(=O)NCCCCNC(=O)OC(C)(C)C	> 100 µM				1.5	< 20%	3.2	

The next compounds have a lower Ki [1] than those just listed; values first:

Ki [1]	inhibition (Oryctolagus cuniculus [2])	Ki [3]	Ki [4]	Fold change (Oryctolagus cuniculus [5])	inhibition (Oryctolagus cuniculus [6])	Fold change (Oryctolagus cuniculus [7])	Compound	also measured
55.4 µM	< 20%	14.1 µM	> 100 µM				COC(=O)[C@H](Cc1c[nH]c2c(Br)cccc12)NC(=O)[C@H](CC(N)=O)NC(=O)[C@H](Cc1ccc(OCc2ccccc2)c(I)c1)NC(=O)OC(C)(C)C	
30.2 µM	< 20%	59.3 µM	> 100 µM				CNC(=O)[C@H](Cc1c[nH]c2c(Br)cccc12)NC(=O)[C@H](C)NC(=O)[C@H](Cc1ccc(OCc2ccccc2)c(I)c1)NC(=O)OC(C)(C)C	
74 µM	< 20%	59.3 µM	> 100 µM				COC(=O)[C@H](Cc1c[nH]c2c(Br)cccc12)NC(=O)[C@H](C)NC(=O)[C@H](Cc1ccc(OC)c(I)c1)NC(=O)OC(C)(C)C	
2.8 µM		1.6 µM	3 µM				C[C@H](NC(=O)[C@H](Cc1ccc(OCc2ccccc2)c(I)c1)NC(=O)OC(C)(C)C)C(=O)N[C@@H](Cc1c[nH]c2c(Br)cccc12)C(=O)O	half-life [8]: 37 h
1 µM	< 20%	65.7 µM	> 100 µM				C[C@H](NC(=O)[C@H](Cc1ccc(OCc2ccccc2)cc1)NC(=O)OC(C)(C)C)C(=O)N[C@@H](Cc1c[nH]c2ccccc12)C(=O)Nc1ccc(O)cc1	Activity (HCT-116): Active; Activity (HepG2): inactive; Activity (T47D): Active; Activity (HeLa [9]): Active; IC50 (HeLa [10]): 15 µM; Activity (HEK293): Active; Activity (Huh-7): Active
37.1 µM	< 20%	> 100 µM	> 100 µM		< 20%		COC(=O)[C@@H]1Cc2c[nH]c3c(cccc23)-c2ccc(cc2OC)C[C@H](NC(=O)OC(C)(C)C)C(=O)N[C@@H](C)C(=O)N1	inhibition (Oryctolagus cuniculus [11]): < 20%
23.4 µM	< 20%	> 100 µM	> 100 µM				CC(C)(C)OC(=O)N[C@@H](Cc1ccc(OCc2ccccc2)cc1)C(=O)N[C@@H](CC(N)=O)C(=O)N[C@@H](Cc1c[nH]c2ccccc12)C(=O)Nc1ccc(O)cc1	

Source: ChEMBL document CHEMBL1143703, “Linear TMC-95-based proteasome inhibitors” (J Med Chem, 2007)
